According to ChEMBL document CHEMBL5058577, “EUbOPEN Chemogenomics Library 2 (Multiplex)” (2022):

System: Fibroblast
Experiment: Multiplex assay against human fibroblast
Format: toxicity, cell-based
How it was run: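 Per cents of healthy-nucleus cells form the tubulin, mitochondrial-mass and membrane-permeability phenotype values. Live cells were stained at seeding with Hoechst33342, BioTracker Green Microtubule Cytoskeleton Dye, MitoTracker Red and Annexin V Alexa Fluor 680. After compound addition they were imaged on a CQ1 microscope at 37°C and 5% CO2, and CellPathfinder machine-learning gating split them into Hoechst high-intensity objects or normal cells, normal cells into healthy, pyknosed or fragmented nuclei, and pyknosed cells into mitotic or apoptotic.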

[1] = 12 h, 1 µM, compound concentration 1 uM, replicate 1
[2] = 12 h, 1 µM, compound concentration 1 uM, replicate 2
[3] = 12 h, 10 µM, compound concentration 10 uM, replicate 1
[4] = 12 h, 10 µM, compound concentration 10 uM, replicate 2
[5] = 24 h, 1 µM, compound concentration 1 uM, replicate 1
[6] = 24 h, 1 µM, compound concentration 1 uM, replicate 2
[7] = 24 h, 10 µM, compound concentration 10 uM, replicate 1
[8] = 24 h, 10 µM, compound concentration 10 uM, replicate 2
[9] = 48 h, 1 µM, compound concentration 1 uM, replicate 1
[10] = 48 h, 1 µM, compound concentration 1 uM, replicate 2
[11] = 48 h, 10 µM, compound concentration 10 uM, replicate 1
[12] = 48 h, 10 µM, compound concentration 10 uM, replicate 2

## CC(C)c1noc(N2CCC(COc3ccc(-c4ccc(S(C)(=O)=O)cc4)nc3)CC2)n1 [GSK-1292263]
[1]
  Population Apoptotic (%): 38%
  Population Fragmented Nuclei (%): 14%
  Population Healthy Nuclei (%): 74%
  Population Hoechst High Intensity Objects (%): 2%
  Population Membrane Permeable-Phenotype (%): 0%
  Population Mitochondria Different-Phenotype (%): 1%
  Population Mitotic Cells (%): 61%
  Population Normal (%): 97%
  Population Pyknosed Nuclei (%): 11%
  Population Tubulin-Different-Phenotype (%): 21%
  Total Cell Count: 189
[2]
  Population Apoptotic (%): 29%
  Population Fragmented Nuclei (%): 18%
  Population Healthy Nuclei (%): 50%
  Population Hoechst High Intensity Objects (%): 6%
  Population Membrane Permeable-Phenotype (%): 4%
  Population Mitochondria Different-Phenotype (%): 5%
  Population Mitotic Cells (%): 70%
  Population Normal (%): 93%
  Population Pyknosed Nuclei (%): 31%
  Population Tubulin-Different-Phenotype (%): 41%
  Total Cell Count: 149
[3]
  Population Apoptotic (%): 39%
  Population Fragmented Nuclei (%): 8%
  Population Healthy Nuclei (%): 65%
  Population Hoechst High Intensity Objects (%): 3%
  Population Membrane Permeable-Phenotype (%): 1%
  Population Mitochondria Different-Phenotype (%): 5%
  Population Mitotic Cells (%): 60%
  Population Normal (%): 96%
  Population Pyknosed Nuclei (%): 26%
  Population Tubulin-Different-Phenotype (%): 39%
  Total Cell Count: 162
[4]
  Population Apoptotic (%): 35%
  Population Fragmented Nuclei (%): 26%
  Population Healthy Nuclei (%): 45%
  Population Hoechst High Intensity Objects (%): 2%
  Population Membrane Permeable-Phenotype (%): 6%
  Population Mitochondria Different-Phenotype (%): 10%
  Population Mitotic Cells (%): 64%
  Population Normal (%): 97%
  Population Pyknosed Nuclei (%): 27%
  Population Tubulin-Different-Phenotype (%): 61%
  Total Cell Count: 145
[5]
  Population Apoptotic (%): 50%
  Population Fragmented Nuclei (%): 9%
  Population Healthy Nuclei (%): 78%
  Population Hoechst High Intensity Objects (%): 3%
  Population Membrane Permeable-Phenotype (%): 1%
  Population Mitochondria Different-Phenotype (%): 0%
  Population Mitotic Cells (%): 50%
  Population Normal (%): 96%
  Population Pyknosed Nuclei (%): 11%
  Population Tubulin-Different-Phenotype (%): 17%
  Total Cell Count: 182
[6]
  Population Apoptotic (%): 44%
  Population Fragmented Nuclei (%): 20%
  Population Healthy Nuclei (%): 53%
  Population Hoechst High Intensity Objects (%): 7%
  Population Membrane Permeable-Phenotype (%): 4%
  Population Mitochondria Different-Phenotype (%): 2%
  Population Mitotic Cells (%): 55%
  Population Normal (%): 92%
  Population Pyknosed Nuclei (%): 25%
  Population Tubulin-Different-Phenotype (%): 41%
  Total Cell Count: 142
[7]
  Population Apoptotic (%): 52%
  Population Fragmented Nuclei (%): 12%
  Population Healthy Nuclei (%): 67%
  Population Hoechst High Intensity Objects (%): 2%
  Population Membrane Permeable-Phenotype (%): 1%
  Population Mitochondria Different-Phenotype (%): 5%
  Population Mitotic Cells (%): 47%
  Population Normal (%): 97%
  Population Pyknosed Nuclei (%): 20%
  Population Tubulin-Different-Phenotype (%): 50%
  Total Cell Count: 168
[8]
  Population Apoptotic (%): 46%
  Population Fragmented Nuclei (%): 21%
  Population Healthy Nuclei (%): 55%
  Population Hoechst High Intensity Objects (%): 3%
  Population Membrane Permeable-Phenotype (%): 10%
  Population Mitochondria Different-Phenotype (%): 10%
  Population Mitotic Cells (%): 53%
  Population Normal (%): 96%
  Population Pyknosed Nuclei (%): 23%
  Population Tubulin-Different-Phenotype (%): 56%
  Total Cell Count: 123
[9]
  Population Apoptotic (%): 66%
  Population Fragmented Nuclei (%): 19%
  Population Healthy Nuclei (%): 74%
  Population Hoechst High Intensity Objects (%): 3%
  Population Membrane Permeable-Phenotype (%): 0%
  Population Mitochondria Different-Phenotype (%): 1%
  Population Mitotic Cells (%): 33%
  Population Normal (%): 96%
  Population Pyknosed Nuclei (%): 6%
  Population Tubulin-Different-Phenotype (%): 22%
  Total Cell Count: 193
[10]
  Population Apoptotic (%): 54%
  Population Fragmented Nuclei (%): 27%
  Population Healthy Nuclei (%): 47%
  Population Hoechst High Intensity Objects (%): 8%
  Population Membrane Permeable-Phenotype (%): 13%
  Population Mitochondria Different-Phenotype (%): 4%
  Population Mitotic Cells (%): 45%
  Population Normal (%): 91%
  Population Pyknosed Nuclei (%): 24%
  Population Tubulin-Different-Phenotype (%): 55%
  Total Cell Count: 156
[11]
  Population Apoptotic (%): 63%
  Population Fragmented Nuclei (%): 13%
  Population Healthy Nuclei (%): 65%
  Population Hoechst High Intensity Objects (%): 2%
  Population Membrane Permeable-Phenotype (%): 0%
  Population Mitochondria Different-Phenotype (%): 8%
  Population Mitotic Cells (%): 36%
  Population Normal (%): 97%
  Population Pyknosed Nuclei (%): 20%
  Population Tubulin-Different-Phenotype (%): 48%
  Total Cell Count: 164
[12]
  Population Apoptotic (%): 50%
  Population Fragmented Nuclei (%): 31%
  Population Healthy Nuclei (%): 51%
  Population Hoechst High Intensity Objects (%): 0%
  Population Membrane Permeable-Phenotype (%): 9%
  Population Mitochondria Different-Phenotype (%): 14%
  Population Mitotic Cells (%): 50%
  Population Normal (%): 100%
  Population Pyknosed Nuclei (%): 17%
  Population Tubulin-Different-Phenotype (%): 76%
  Total Cell Count: 125
